MrgX1 antagonist – human MrgX1 receptor antagonism, primary screen. MRGX1-HEK293 calcium flux, Fluo-4, BAM8-22 antagonism; active compounds read low. actives 1.3% (n = 310,000). B-score at 10 µM;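 active = calcium-response B-score plate-corrected more than 3 library SD below zero, starting fluorescence within 5 deviations, no agonist response on first addition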;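 note: peak minus trough fluorescence over baseline after final BAM8-22 challenge near maximal dose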
Target sequence (Q96LB2 whole entry, looked up): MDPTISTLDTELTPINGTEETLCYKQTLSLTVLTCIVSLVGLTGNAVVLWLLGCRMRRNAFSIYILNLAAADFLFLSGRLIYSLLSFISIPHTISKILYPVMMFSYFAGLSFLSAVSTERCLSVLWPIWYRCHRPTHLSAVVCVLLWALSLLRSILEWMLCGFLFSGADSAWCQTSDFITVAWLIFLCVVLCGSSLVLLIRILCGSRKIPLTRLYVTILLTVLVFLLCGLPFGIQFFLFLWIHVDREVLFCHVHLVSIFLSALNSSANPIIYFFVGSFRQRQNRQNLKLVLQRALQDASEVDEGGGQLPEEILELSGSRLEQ
RGS4 inh – human RGS4 inhibition | P49798 | HEK293 M3R/RGS4 inducible, Fluo-4 calcium flux; active compounds read high; triggered by carbachol at its EC20 | B-score at 10 µM | actives 0.45% (n = 310,000);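 active = B-score, a plate-corrected calcium signal, over three deviations above library mean, with baseline fluorescence within five deviations of library mean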;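 note: RGS4 expression induced by doxycycline in cells with stable M3 receptor; B-score is computed from the integrated fluorescence ratio over baseline after carbachol; higher B-score means a larger calcium signal and so more RGS4 inhibition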
Target sequence (P49798 whole entry, looked up): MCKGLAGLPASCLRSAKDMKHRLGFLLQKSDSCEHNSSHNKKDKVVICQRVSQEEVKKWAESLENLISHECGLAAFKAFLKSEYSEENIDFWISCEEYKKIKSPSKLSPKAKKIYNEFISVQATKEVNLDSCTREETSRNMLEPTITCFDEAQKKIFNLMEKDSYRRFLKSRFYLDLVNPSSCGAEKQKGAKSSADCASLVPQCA
RGS4 act – potentiators or activators of RGS4 | HEK293 M3R/inducible RGS4, carbachol calcium flux Fluo4; active compounds read low | AID 463111 | B-score at 10 µM | actives 0.92% (n = 310,000);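 active = B-score of the integrated calcium signal more than 4 SD below the library mean, with starting fluorescence not abnormally high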;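 note: negative B-score means reduced calcium response which marks RGS4 activation or potentiation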
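Also added: carbachol at ECmax as muscarinic agonist stimulus; Assay system: HEK293 cells with stable M3R and inducible RGS4; Timing: overnight RGS4 induction, 30 min dye load 37 °C, 20 min compound RT; Measured by: Fluo4-AM (2 µM) calcium-flux fluorescence, kinetic read.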
MrgX1 ag – agonists of human MrgX1 receptor. actives 0.44% (n = 310,000). AID 588627. B-score at 10 µM. MrgX1-HEK293 cells, Fluo-4 calcium fluorescence, agonist mode; active compounds read high. Q96LB2;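 active = calcium response B-score plate-corrected fluorescence ratio at least 3 library SD, with starting fluorescence B-score inside 5 SD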
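Test system: Stable human MrgX1 HEK293 cell line | Schedule: Overnight plating before 1 h dye loading | Read-out basis: Baseline-normalised fluorescence change ratio, B-scored | Detection: Kinetic calcium dye fluorescence, Fluo-4 NW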
MrgX1 PAM – human MrgX1 positive allosteric modulation, primary screen; AID 588675; B-score at 10 µM; Q96LB2; MrgX1-HEK293, Fluo-4 calcium flux, FDSS; active compounds read high; actives 0.63% (n = 310,000);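 active = plate-corrected calcium response at least 3 library SD above typical, normal starting fluorescence, not activating the receptor alone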;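 note: compound read alongside a low EC10 to EC30 dose of BAM8-22 agonist; peak minus trough fluorescence over baseline measured at the second addition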
MrgX1 ag reconf – reconfirmed activator of human MrgX1 receptor signaling; shares compounds with MrgX1 ag; MrgX1-HEK293, Fluo-4 calcium fluorescence, FDSS; activation, % at 10 µM; actives 78% (n = 600); AID 602412;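 active = calcium signal rise, corrected for plate position, at least 3 library SD high, with starting brightness within 5 such deviations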
HEK293 Ca flux – counter-screen for MrgX1 antagonists: effect in parental HEK293 cells; AID 624111; fluorescence ratio F(max-min)/F0 at 10 µM; Fluo-4 calcium fluorescence, FDSS; actives 2% (n = 4,000); shares compounds with MrgX1 antagonist;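 active = duplicate-averaged calcium fluorescence ratio at least three times the standard deviation of buffer wells, a nonspecific response in parental cells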
HEK293 Ca counter – activity in parental HEK293 cells without MrgX1; shares compounds with MrgX1 antagonist; AID 624114; actives 0.4% (n = 4,000); fluorescence ratio F(max-min)/F0 at 10 µM; parental HEK293 calcium flux, Fluo-4 fluorescence ratio; active compounds read high;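 active = calcium fluorescence ratio, averaged over duplicates, at least 3 SD of the buffer-well ratio, meaning a nonspecific response in receptor-free cells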;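 note: untransfected parental HEK293 lacking MrgX1 used as counterscreen for MrgX1 allosteric activators; fluorescence change taken during the second addition on a kinetic imager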
HEK293 Ca cntr2 – counter-screen for MrgX1 activators: effect in parental HEK293 cells; Fluo-4 calcium fluorescence (FDSS); active compounds read high; actives 8.7% (n = 4,000); shares compounds with MrgX1 antagonist; fluorescence ratio F(max-min)/F0 at 10 µM; AID 624115;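 active = calcium fluorescence ratio at least three times the spread of buffer wells, meaning a non-specific response in parental cells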
* marks the source's active call; other numbers are inactive results; i = inactive; . = not tested or not shown. A selection: hits, their analogues and other compounds. The true share with any hit is near 3.5%.

SMILES	MrgX1 antagonist	RGS4 inh	RGS4 act	MrgX1 ag	MrgX1 PAM	MrgX1 ag reconf	HEK293 Ca flux	HEK293 Ca counter	HEK293 Ca cntr2
COc1ccc(CNC(=O)c2c(C)cc(=O)oc2C)cc1	i	i	i	i	i	.	.	.	.
CCOC(=O)c1ccccc1-c1cn2cc(Cl)ccc2n1	i	i	i	30*	i	152%*	i	i	i
CCOC(=O)CC(=O)CSc1nc2ccc(C)cc2cc1C#N	i	.	.	54*	i	367%*	i	i	75*
CCOC(=O)c1c(CSC(=N)N)n(C)c2cc(Br)c(OC(C)=O)cc12	i	i	i	46*	i	188%*	i	i	i
COCCNC(=O)/C(C#N)=C/c1c(N2CCCCCC2)nc2ccccn2c1=O	i	i	i	i	i	.	.	.	.
CC(C)Oc1ccc(C(=O)OC(C)C(=O)NC2CCCCC2C)cc1 (stereo not drawn)	i	i	i	i	i	.	.	.	.
CC(C)(C)n1nnnc1C(c1ccc2ncccc2c1)N1CCC(O)CC1 (stereo not drawn)	i	i	i	i	i	.	.	.	.
Cc1cc(N2CCOCC2)nc(NCc2ccccc2)n1	i	i	i	66*	i	294%*	i	i	i
Cn1c(SCCC#N)nnc1-c1ccc(F)cc1	i	i	i	i	i	.	.	.	.
CN1CCN(C(=O)CSc2nc(-c3ccncc3)ccc2C#N)CC1	i	i	i	35*	i	158%*	i	i	i
CCCc1cc(C(=O)Nc2cccc3ccccc23)n(C)n1	i	i	i	i	i	.	.	.	.
NC(=Nc1ccc(Br)cc1)c1ccccc1	i	i	i	78*	i	289%*	i	i	48*
O=C(c1ccccc1)c1ccc2nc(Nc3ccccc3)c3nncn3c2c1	i	i	i	i	i	.	.	.	.
Cc1c2ccccc2nc2c(F)c(NCCO)c(F)c(F)c12	i	i	i	30*	i	i	0.12*	i	i
CCOCCn1c(COc2ccccc2)nc2ccccc21	i	i	i	i	i	.	.	.	.
CCOc1ccccc1NC(=O)CSc1ccc(-c2sc(C)nc2C)nn1	i	i	i	37*	i	170%*	i	i	i
COc1cc(/C=C2\C(=N)N3N=CSC3=NC2=O)ccc1OS(=O)(=O)c1ccccc1	i	i	i	73*	i	383%*	i	i	77*
COc1ccc(CC(=O)NCc2csc(-c3cccs3)n2)cc1OC	i	i	i	i	i	.	.	.	.
Cc1ccc(C(CNS(=O)(=O)c2ccc(C)cc2)N2CCN(C)CC2)cc1 (stereo not drawn)	i	i	i	i	i	.	.	.	.
COc1ccc(OC)c(-c2csc(NC(=O)CN3C(=O)C4CCCCC4C3=O)n2)c1 (stereo not drawn)	i	i	i	i	i	.	.	.	.
CC(C)OCCOc1ccc2oc(-c3ccco3)cc(=O)c2c1	i	i	i	i	i	.	.	.	.
CCc1cc(=S)n2c([nH]c3ccccc32)c1C#N	i	i	i	43*	i	284%*	i	i	93*
CN(C)CCOC1c2ccccc2CCc2ccc3ccccc3c21 (stereo not drawn)	i	i	i	57*	i	142%*	i	i	i
Cc1nn(-c2ccccc2)c2c1C(c1ccc(F)cc1F)C(C#N)=C(N)O2 (stereo not drawn)	i	i	i	27*	i	183%*	i	i	i
O=C(Nc1ccc(Cl)cc1)c1ccco1	i	i	i	i	i	.	.	.	.
SMILES	MrgX1 antagonist	RGS4 inh	RGS4 act	MrgX1 ag	MrgX1 PAM	MrgX1 ag reconf	HEK293 Ca flux	HEK293 Ca counter	HEK293 Ca cntr2
O=C(Nc1ccc(Br)cc1Cl)c1ccc2c(=O)n3c(nc2c1)CCC3	i	i	i	55*	i	468%*	i	i	102*
O=c1c2ccccc2nc(/C=C/c2ccc([N+](=O)[O-])cc2)n1CCCO	i	i	i	i	i	.	.	.	.
O=C1NC2(CCCc3ccccc32)C(=O)N1CCOc1ccc(Br)cc1 (stereo not drawn)	i	i	i	i	i	.	.	.	.
CCCCC(=O)NC(=S)Nc1cccc(C(=O)O)c1	i	i	i	32*	i	i	i	i	i
Cc1ccc(CNc2nc3ccccc3n2C)o1	i	i	i	i	i	.	.	.	.
ClCc1nc2ccccc2c2ccccc12	i	i	i	44*	i	88%*	i	i	i
c1ccc2c(c1)NC1(CCCC1)n1c-2nc2ccccc21	i	i	i	29*	i	144%*	i	i	i
CCCCn1c(CCc2ccccc2)nc2cc3[nH]c(=O)c(C(C)C)nc3cc21	i	i	i	i	i	.	.	.	.
Cc1nc(N2CCOCC2)nc(Oc2ccccc2F)c1[N+](=O)[O-]	i	i	i	i	i	.	.	.	.
COCCn1nnnc1C(c1ccccc1OC)N1CCN(c2ccccc2F)CC1 (stereo not drawn)	i	i	i	i	i	.	.	.	.
CCSc1nnc(-c2cc(Br)ccc2N=Cc2c(C)[nH]n(-c3ccccc3)c2=O)c(=O)[nH]1	i	i	i	71*	i	109%*	i	i	61*
Cc1ccc(-n2c(=O)[nH]c3c(oc4ccccc43)c2=O)cc1	i	i	i	78*	i	396%*	i	i	118*
O=C(OCc1cc2ccccc2[nH]c1=O)c1cccs1	i	i	i	38*	i	i	i	i	i
O=C(NCc1cccc(Cl)c1)c1ccc2c(c1)OCO2	i	i	i	i	i	.	.	.	.
O=C(Nc1cccnc1)c1cccc(S(=O)(=O)N2CCc3ccccc32)c1	i	i	i	i	i	.	.	.	.
O=S(=O)(c1cccs1)N1CCN(c2ccccc2)CC1	i	i	i	i	i	.	.	.	.
CC(=O)CSc1ccc(-c2nc3cc(C)c(C)cc3[nH]2)cn1	i	i	i	i	i	.	.	.	.
